From ChEMBL document CHEMBL1137344, “Flavonoid dimers as bivalent modulators for P-glycoprotein-based multidrug resistance: synthetic apigenin homodimers linked with defined-length poly(ethylene glycol) spacers increase drug retention and enhance chemosensitivity in resistant cancer cells” (J Med Chem, 2006) come the findings set out here.

Calls of active or inactive are those of the source. The rule behind the calls is not given here.

The subject of assay [1] is P388. Nature of the assay: Relative fold, IC50 in absence to presence of 1,13-bis[4'-((5,7-dihydroxy)-4H-chromen-4-on-2-yl)phenyl]-1,4,7,10,13-pentaoxatridecane in multidrug resistant P388 cells. Format: functional, Mus musculus. In short, it runs like this:
(§1)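 P388/ADR cells seeded 5000/well in RPMI 1640 with 10% FBS, given drug concentration series with or without 5 µM modulator for 3 days. MTS/PMS added for 2 h at 37 °C, absorbance at 490 nm. IC50 from dose-response curves versus 0.05% DMSO controls. RF = IC50 without modulator / IC50 with modulator.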

For assay [2], the system named is P388. Kind of assay: Antiproliferative activity against P388 cells by ELISA. The class given is functional, cell-based. The settings on record: Mus musculus. In short, it runs like this:
(§2)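 MTS/PMS proliferation assay: cells seeded 5000/well in RPMI 1640 with 10% FBS and penicillin/streptomycin at 37 °C, 5% CO2. Drug series added and cells grown 3 days. MTS/PMS added for 2 h at 37 °C, absorbance read at 490 nm. Survival relative to DMSO (0.05%) controls; IC50 from dose-response curves, at least triplicate.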
A general note: An ELISA detects its analyte on a solid surface through an enzyme-linked reagent.

Assay [3] concerns P388/ADR. Kind of assay: Antiproliferative activity against adriamycin resistant P388 cells in presence of 5 uM 1,13-bis[4'-((5,7-dihydroxy)-4H-chromen-4-on-2-yl)phenyl]-1,4,7,10,13-pentaoxatridecane by ELISA. The class given is functional, cell-based. Particulars: Mus musculus. In short, it runs like this:
as §1

In assay [4] the test system is P388/ADR. Nature of the assay: Antiproliferative activity against adriamycin resistant P388 cells by ELISA. Format: functional, cell-based. Particulars: Mus musculus. In short, it runs like this: as §2
The subject of assay [5] is MDA-MB-435. Kind of assay: Antiproliferative activity against multidrug resistant MDA435/LCC6 cells by ELISA. Format: functional, cell-based. Particulars: Homo sapiens. In short, it runs like this: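 MTS/PMS proliferation assay: cells seeded 2000/well, drugs added after 24 h attachment, growth 4 days in DMEM with 10% FBS at 37 °C, 5% CO2. MTS/PMS added for 2 h, absorbance read at 490 nm. Survival is taken relative to DMSO (0.05%) controls. IC50 is read from dose-response curves, at least triplicate, repeated twice.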

Assay [6] concerns MDA-MB-435. Kind of assay: Antiproliferative activity against MDA435/LCC6 cells by ELISA. The settings on record: Homo sapiens. The class given is functional, cell-based.
In assay [7] the test system is MDA-MB-435. Nature of the assay: Relative fold, IC50 in absence to presence of 1,13-bis[4'-((5,7-dihydroxy)-4H-chromen-4-on-2-yl)phenyl]-1,4,7,10,13-pentaoxatridecane in multidrug resistant MDA435/LCC6 cells. Format: functional, Homo sapiens. In short, it runs like this:
(§3)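 Resistant breast cells seeded 2000/well, allowed 24 h attachment, then exposed to anticancer-drug concentration series with or without 5 µM modulator for 4 days. MTS/PMS read at 490 nm after 2 h. IC50 from dose-response curves relative to 0.05% DMSO controls. RF = IC50 without modulator divided by IC50 with modulator.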

Assay [8] has as its system MDA-MB-435. Kind of assay: Antiproliferative activity against multidrug resistant MDA435/LCC6 cells in presence of 5 uM 1,13-bis[4'-((5,7-dihydroxy)-4H-chromen-4-on-2-yl)phenyl]-1,4,7,10,13-pentaoxatridecane by ELISA. Format: functional, cell-based. The settings on record: Homo sapiens. In short, it runs like this:
as §3

The test system of assay [9] is P388/ADR. Nature of the assay: Reversal of DOX resistance in P388 ADR cells by MTS assay at 5 uM. Format: functional, cell-based. Particulars: Mus musculus. In short, it runs like this:
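P388/ADR cells: 3-day MTS assay of DOX dose-response with modulator at 5 µM, or 10 µM for monomers. Verapamil 5 µM and 0.05% DMSO as controls. IC50 from curves, triplicate points, mean ± SD of three independent experiments.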
(Tetrazolium assays rely on reduction of a dye to a coloured formazan, in cell work by metabolically active cells.)

Assay [10] deals with MDA-MB-435. Kind of assay: Cytotoxicity against MDA435/LCC6 cells at 5 uM. Format: functional, cell-based. The settings on record: Homo sapiens.
Assay [11] deals with MDA-MB-435. Nature of the assay: Reversal of paclitaxel resistance in multidrug resistant MDA435/LCC6 cells by MTS assay. The class given is functional, cell-based. The settings on record: Homo sapiens. In short, it runs like this: (§4)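 Resistant MDA435/LCC6 cells, 4-day MTS assay of paclitaxel or vinblastine dose-response with dimers at 5 µM or monomers at 10 µM. Verapamil 5 µM as positive control, DMSO 0.05% as solvent control. IC50 from curves, triplicate, some repeated three times and averaged.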

For assay [12], the system named is MDA-MB-435. Kind of assay: Reversal of vinblastine resistance in multidrug resistant MDA435/LCC6 cells by MTS assay. The class given is functional, cell-based. The settings on record: Homo sapiens. In short, it runs like this: as §4
Assay [13] relates to MDA-MB-435. Kind of assay: Reversal potency of vinblastine resistance in multidrug resistant MDA435/LCC6 cells by MTS assay. Format: functional. Particulars: Homo sapiens, in the assay text read “doxorubicin” for “vinblastine”.
Assay [14] concerns MDA-MB-435. Kind of assay: Effect on P-gp-mediated drug efflux in multidrug resistant MDA435/LCC6 cells assessed as relative fold in intracellular DOX accumulation at 10 uM. Format: functional, Homo sapiens. In short, it runs like this:
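Resistant MDA435/LCC6 cells grown to confluence, preincubated 30 min at 37 °C in fresh DMEM with modulator (0–20 µM), then DOX added (final 20 µM) for 2 h at 37 °C. Cells trypsinized, washed in cold PBS, lysed in 0.3 N HCl/50% ethanol, sonicated, centrifuged. Supernatant fluorescence read at ex 470/em 585 nm. Mean ± SD of three independent experiments.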

Assay [15] has as its system MDA-MB-435. Nature of the assay: Antiproliferative activity against multidrug resistant MDA435/LCC6 cells in presence of 5 uM verapamil by ELISA. Format: functional, cell-based. Particulars: Homo sapiens. In short, it runs like this:
as §3

In assay [16] the test system is MDA-MB-435. Kind of assay: Relative fold, IC50 in absence to presence of verapamil in multidrug resistant MDA435/LCC6 cells. Format: functional, Homo sapiens. In short, it runs like this: as §3

As for `O=C1c2c(O)ccc(O)c2C(=O)c2c(NCCNCCO)ccc(NCCNCCO)c21` [MITOXANTRONE], the “Ratio IC50” value in the assay on P388 [1] turned out to be 2; in the assay with MDA-MB-435 [7] it was 2.2. In addition, the IC50 with P388 [2] stood at 4.3 nM; with P388/ADR [3], 194 nM; with P388/ADR [4] it was 395 nM; in the assay on MDA-MB-435 [5], 1440 nM; with MDA-MB-435 [6], 0.35 nM; with MDA-MB-435 [8], 646 nM.

For the molecule `O=c1cc(-c2ccc(OCCOCCOCCOCCOCCOCCOCCOc3ccc(-c4cc(=O)c5c(O)cc(O)cc5o4)cc3)cc2)oc2cc(O)cc(O)c12`, the result in the assay with P388/ADR [9] and in the assay with MDA-MB-435 [10] was inactive.

`COc1ccc(CCN(C)CCCC(C#N)(c2ccc(OC)c(OC)c2)C(C)C)cc1OC` (stereo unspecified) [VERAPAMIL]: the EC50 in the assay with MDA-MB-435 [11] stood at 700 nM. For the same molecule, the IC50 worked out at 5.2 nM in the assay on MDA-MB-435 [11] and 0.25 nM in the assay with MDA-MB-435 [12].

Regarding `O=c1cc(-c2ccc(OCCOCCOc3ccc(-c4cc(=O)c5c(O)cc(O)cc5o4)cc3)cc2)oc2cc(O)cc(O)c12`, the values for the IC50 with MDA-MB-435 [11] and with MDA-MB-435 [12] were 19.9 nM and 0.61 nM, respectively. The IC60 in the assay with MDA-MB-435 [13] was 1300 nM. Also, the Activity in the assay on MDA-MB-435 [14] came out at 4.5. The result in the assay with MDA-MB-435 [10] was inactive.

As to `CC[C@]1(O)C[C@H]2CN(CCc3c([nH]c4ccccc34)[C@@](C(=O)OC)(c3cc4c(cc3OC)N(C=O)[C@H]3[C@@](O)(C(=O)OC)[C@H](OC(C)=O)[C@]5(CC)C=CCN6CC[C@]43[C@@H]65)C2)C1` [VINCRISTINE], the “Ratio IC50” value in the assay with P388 [1] came out at 66; in the assay on MDA-MB-435 [7], 41. Moreover, the IC50 came out at 2.2 nM with P388 [2]; 4.5 nM in the assay on P388/ADR [3]; 299 nM with P388/ADR [4]; 26 nM in the assay on MDA-MB-435 [5]; 0.29 nM in the assay on MDA-MB-435 [6]; 0.63 nM in the assay on MDA-MB-435 [8].

On to `O=c1cc(-c2ccc(OCCOCCOCCOCCOCCOc3ccc(-c4cc(=O)c5c(O)cc(O)cc5o4)cc3)cc2)oc2cc(O)cc(O)c12`, for which the outcome in the assay with P388/ADR [9] and in the assay on MDA-MB-435 [10] was inactive.

For `O=c1cc(-c2ccc(OCCOc3ccc(-c4cc(=O)c5c(O)cc(O)cc5o4)cc3)cc2)oc2cc(O)cc(O)c12`, the result in the assay on P388/ADR [9] and in the assay with MDA-MB-435 [10] was inactive.

In the case of `O=c1cc(-c2ccc(OCCOCCOCCOCCOCCOCCOc3ccc(-c4cc(=O)c5c(O)cc(O)cc5o4)cc3)cc2)oc2cc(O)cc(O)c12`, the outcome in the assay on P388/ADR [9] and in the assay on MDA-MB-435 [10] was inactive.

Consider `CC(=O)O[C@H]1C(=O)[C@@]2(C)[C@H]([C@H](OC(=O)c3ccccc3)[C@]3(O)C[C@H](OC(=O)[C@H](O)[C@@H](NC(=O)c4ccccc4)c4ccccc4)C(C)=C1C3(C)C)[C@]1(OC(C)=O)CO[C@@H]1C[C@@H]2O` [PACLITAXEL], for which the “Ratio IC50” value was 55 in the assay on P388 [1], 20 in the assay with MDA-MB-435 [16] and 22 in the assay on MDA-MB-435 [7]. The IC50 is 22 nM in the assay with P388 [2]; 30 nM with P388/ADR [3]; 1640 nM with P388/ADR [4]; 105 nM in the assay on MDA-MB-435 [5]; 5.2 nM in the assay on MDA-MB-435 [15]; 2.9 nM in the assay on MDA-MB-435 [6]. Moreover, the IC50 with MDA-MB-435 [8] came out at 4.8 nM.

Consider `O=c1cc(-c2ccc(OCCOCCOCCOCCOCCOCCOCCOCCOCCOc3ccc(-c4cc(=O)c5c(O)cc(O)cc5o4)cc3)cc2)oc2cc(O)cc(O)c12`, for which the result in the assay with P388/ADR [9] and in the assay with MDA-MB-435 [10] was inactive.

`O=c1cc(-c2ccc(OCCOCCOCCOCCOCCOCCOCCOCCOc3ccc(-c4cc(=O)c5c(O)cc(O)cc5o4)cc3)cc2)oc2cc(O)cc(O)c12`: the result in the assay on P388/ADR [9] and in the assay on MDA-MB-435 [10] was inactive.

Take `O=c1cc(-c2ccc(OCCOCCOCCOc3ccc(-c4cc(=O)c5c(O)cc(O)cc5o4)cc3)cc2)oc2cc(O)cc(O)c12`: the IC50 in the assay with MDA-MB-435 [11] amounted to 21.5 nM; in the assay on MDA-MB-435 [12] it was 0.87 nM. In addition, in the assay on MDA-MB-435 [13], the IC60 came to 1300 nM. Also, the Activity in the assay with MDA-MB-435 [14] is 4. In addition, in the assay with MDA-MB-435 [10], the outcome was inactive.

Usually IC50 stands for the concentration needed to halve the response being measured. Usually EC50 stands for the concentration needed to bring the measured effect to its halfway point.
